Results pooled from the literature.
Protocols differ between the studies behind these lines.
Cell line: K562
Read-out: cell growth or viability

| SMILES | test | setting | IC50 |
| --- | --- | --- | --- |
| CCCON(Cc1ccc(C(=O)NO)cc1)C(=O)Nc1ccccc1 | ATP luminescence | 72 h | 1770 nM |
| CCCCc1ccc2[nH]c(NC(=O)OC)nc2c1 | CCK-8 | 72 h | 61.2 nM |
| CN1c2ccccc2C(=O)N2[C@H](C(=O)Nc3ccc(/C=C/C(=O)NO)cc3)Cc3c([nH]c4ccccc34)[C@@H]12 |  |  | 1000 nM |
| COC(=O)Nc1nc2ccc(Oc3ccc(NC(=O)Nc4cc(C(F)(F)F)ccc4F)cc3)cc2s1 | XTT | 72 h | 81 nM |
| CCCCC1=CC2C=CC=CC1C2C1CCCCC1=O (centres unmarked) | flow cytometry |  | 29 nM |
| CC(C)C[C@H](NC(=O)[C@H](Cc1ccccc1)NC(=O)c1cnccn1)B(O)O | ATP luminescence |  | 5.6 nM |
| C[C@@H](O)C(=O)CCCCCCC(=O)Nc1ccccc1 | thymidine uptake |  | 62500 nM |
| O=C1NC(=NCc2cccs2)S/C1=C\c1ccc2ncccc2c1 |  |  | > 10000 nM |
| C#CCSc1nc(Sc2nnnn2-c2ccccc2)c2nnn(Cc3ccc(OC)cc3)c2n1 | MTS | 6 days | 7240 nM |
| O=C1CCCCC1C1C2C=CC=CC1C(CCN1C(=O)c3ccccc3C1=O)=C2 (centres unmarked) | flow cytometry |  | 11 nM |
| C[C@H](O)C(=O)CCCCCCC(=O)Nc1cccc(-c2cn(-c3ccccc3)nn2)c1 | thymidine uptake |  | 7120 nM |
| O=C1CCCCC1C1C2C=CC=CC1/C(=C/Cc1ccccc1)C2 (centres unmarked) | flow cytometry |  | 38 nM |
| Cc1cc(NCCCCCCCNc2cc(C)nc3cc(N)ccc23)c2ccc(N)cc2n1 | XTT | 96 h | 13000 nM |
| CCOC(=O)CCC1=CC2C=CC=CC1C2C1CCCCC1=O (centres unmarked) | flow cytometry |  | 21 nM |
| CC(C)[C@H](N)C(=O)N1CCC[C@H]1B(O)O | ATP luminescence | 48 h | > 60000 nM |
| CC(=O)OCCC1=CC2C=CC=CC1C2C1CCCCC1=O (centres unmarked) | flow cytometry |  | 39 nM |
| Cc1c(O)c(=O)ccn1CCO | MTT | 72 h | ≥ 100000 nM |
